Experimental data taken from ChEMBL document CHEMBL4680108, “Ancistrolikokine E, a 5,8'-Coupled Naphthylisoquinoline Alkaloid, Eliminates the Tolerance of Cancer Cells to Nutrition Starvation by Inhibition of the Akt/mTOR/Autophagy Signaling Pathway” (2018).
The source made the active and inactive calls. No cut-off for these calls is given here.

What was measured:
[1] = test system: PANC-1; assay: Inhibition of cell migration in human PANC1 cells assessed as wound length at 10 uM cultured in nutrient rich DMEM medium measured after 48 hrs by wound healing assay relative to T0; assay type: functional; set-up: scale not given: the % may be the effect or the level left
Method in brief: (§1)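 PANC-1 monolayers (5 × 10^5 cells/well), attached 24 h, scratched about 600 μm with a pipet tip, washed with PBS. Exposed in DMEM to 0–10 μM for 48 h in triplicate. Wound length measured at 10 points on phase-contrast images and expressed relative to initial length at T0.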

[2] = test system: PANC-1; assay: Anticancer activity against human PANC-1 cells assessed as induction of morphological changes at 10 uM measured after 7 hrs by digital cell imaging analysis; assay type: functional, cell-based
Method in brief: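 PANC-1 cells (3 × 10^6) in 35 mm dishes in nutrient-deprived medium (NDM), treated with 10 μM; kept in a stage-top incubator at 37 °C, 5% CO2. Phase-contrast images taken every 10 min for 24 h (145 frames, 20× objective). Untreated cells in NDM served as control.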

[3] = test system: PANC-1; assay: Induction of apoptosis in human PANC-1 cells cultured in nutrient-deprived medium assessed as inhibition of Bcl-xl measured after 6 hrs by Western blot analysis; assay type: functional, cell-based; settings: dose 2.5-40 µM
Method in brief: (§2)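 PANC-1 cells in NDM or DMEM exposed to compound at different concentrations for 6 h, then immunoblotted for Bcl-2, Bcl-xL and caspase-3.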

[4] = test system: PANC-1; assay: Inhibition of Akt/mTOR signaling pathway in human PANC-1 cells cultured in nutrient-deprived medium assessed as decrease in phosphorylated mTOR level at S2448 residue at 40 uM measured after 6 hrs by Western blot analysis relative to control; assay type: cell-based
Method in brief: (§3)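 Western blot of PANC-1 cells exposed to compound at different concentrations for 6 h in NDM or DMEM. Probed for total and phosphorylated Akt and mTOR and for GβL. Band levels compared with untreated control cells in NDM.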

[5] = test system: PANC-1; assay: Inhibition of Akt/mTOR signaling pathway in human PANC-1 cells cultured in nutrient-deprived medium assessed as decrease in phosphorylated mTOR level at S2448 residue measured after 6 hrs by Western blot analysis; assay type: cell-based; settings: dose 2.5-40 µM; method in brief: as §3
[6] = test system: PANC-1; assay: Induction of apoptosis in human PANC-1 cells cultured in nutrient-deprived medium assessed as induction of active caspase-3 cleavage at 2.5 to 40 uM measured after 6 hrs by Western blot analysis; assay type: functional, cell-based; settings: dose 2.5-40 µM; method in brief: as §2
[7] = test system: PANC-1; assay: Inhibition of Akt/mTOR signaling pathway in human PANC-1 cells cultured in nutrient-deprived medium assessed as decrease in total mTOR level at 40 uM measured after 6 hrs by Western blot analysis relative to control; assay type: cell-based; method in brief: as §3
[8] = test system: PANC-1; assay: Inhibition of Akt/mTOR signaling pathway in human PANC-1 cells cultured in nutrient-deprived medium assessed as decrease in phosphorylated Akt level at S473 residue at 20 uM measured after 6 hrs by Western blot analysis relative to control; assay type: cell-based; method in brief: as §3
[9] = test system: PANC-1; assay: Inhibition of colony formation in human PANC-1 cells cultured in nutrient rich DMEM medium measured after 24 hrs by crystal violet staining based assay; assay type: functional, cell-based; settings: dose 2.5-10 µM
Method in brief: (§4)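 PANC-1 cells (5 × 10^2/well) attached in DMEM for 24 h, then exposed to 0, 2.5, 5 or 10 μM in DMEM for 24 h (triplicate). Washed, grown in fresh compound-free DMEM for 12 days, fixed in 4% formaldehyde and stained with crystal violet for 10 min. Colony area measured as a percentage of well area.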

[10] = test system: PANC-1; assay: Induction of necrosis in human PANC-1 cells cultured in nutrient-deprived medium assessed as rupture of cell membrane at 5 uM measured after 24 hrs by ethidium bromide/acridine orange staining based phase contrast microscopy; assay type: functional
Method in brief: (§5)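 PANC-1 cells (2 × 10^5/well) attached in DMEM for 24 h, washed twice with PBS, then treated in NDM (1.25, 2.5, 5 μM; control in NDM alone) for 24 h. Stained with ethidium bromide/acridine orange and imaged in phase-contrast and red/green fluorescence modes (20× objective).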

[11] = test system: PANC-1; assay: Inhibition of colony formation in human PANC-1 cells at 5 uM cultured in nutrient rich DMEM medium measured after 24 hrs by crystal violet staining based assay relative to control; assay type: functional; method in brief: as §4
[12] = test system: PANC-1; assay: Inhibition of colony formation in human PANC-1 cells at 2.5 uM cultured in nutrient rich DMEM medium measured after 24 hrs by crystal violet staining based assay relative to control; assay type: functional; method in brief: as §4
[13] = test system: PANC-1; assay: Inhibition of autophagy in human PANC-1 cells cultured in nutrient-deprived medium assessed as inhibition of LC3-1 expression at 40 uM after 6 hrs in presence of chloroquine by Western blot analysis; assay type: functional, cell-based
[14] = test system: PANC-1; assay: Inhibition of colony formation in human PANC-1 cells at 10 uM cultured in nutrient rich DMEM medium measured after 24 hrs by crystal violet staining based assay relative to control; assay type: functional; method in brief: as §4
[15] = test system: PANC-1; assay: Induction of apoptotic cell death in human PANC-1 cells cultured in nutrient-deprived medium assessed as leakage of cellular contents in to the medium at 5 uM measured after 24 hrs by Hoechst 33342 staining based phase-contrast digital microscopy; assay type: functional
Method in brief: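 Cells (2 × 10^5) plated in 35 mm dishes, left 24 h to attach, washed twice with PBS, then given 5 μM in NDM for 24 h. Hoechst 33342 added directly to the medium for 5 min. Imaged in phase-contrast and fluorescence modes (20× objective).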

[16] = test system: PANC-1; assay: Induction of apoptosis in human PANC-1 cells assessed as inhibition of Bcl-2 after 6 hrs by Western blot analysis; assay type: functional, cell-based; settings: dose 2.5-40 µM; method in brief: as §2
[17] = test system: PANC-1; assay: Inhibition of autophagy in human PANC-1 cells cultured in nutrient-deprived medium assessed as inhibition of LC3-2 expression at 40 uM after 6 hrs in presence of chloroquine by Western blot analysis relative to control; assay type: functional, cell-based
[18] = test system: PANC-1; assay: Inhibition of autophagy in human PANC-1 cells cultured in nutrient-deprived medium after 6 hrs by MDC-staining based fluorescence microscopy analysis; assay type: functional, cell-based; settings: dose 40.0 µM
Method in brief: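 PANC-1 cells under nutrient starvation given monodansylcadaverine with or without compound for 6 h. Autolysosome fluorescence viewed in fluorescence and phase-contrast modes.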

[19] = test system: PANC-1; assay: Anticancer activity against human PANC-1 cells assessed as cell death at 10 uM measured within 20 hrs by digital cell imaging analysis relative to control; assay type: functional
Method in brief: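 PANC-1 cells (3 × 10^6) in 35 mm dishes were exposed to 10 μM compound in nutrient-deprived medium in a stage-top incubator at 37 °C, 5% CO2. Phase-contrast images were taken every 10 min for 24 h (145 frames, 20× objective). Untreated cells in NDM served as control.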

[20] = test system: PANC-1; assay: Inhibition of cell migration in human PANC1 cells assessed as wound length at 5 uM cultured in nutrient rich DMEM medium measured after 48 hrs by wound healing assay relative to T0; assay type: functional; set-up: scale not given: the % may be the effect or the level left; method in brief: as §1
[21] = test system: PANC-1; assay: Induction of necrosis in human PANC-1 cells cultured in nutrient-deprived medium assessed as membrane blebbing at 5 uM measured after 24 hrs by ethidium bromide/acridine orange staining based phase contrast microscopy; assay type: functional, cell-based; method in brief: as §5
[22] = test system: PANC-1; assay: Inhibition of Akt/mTOR signaling pathway in human PANC-1 cells cultured in nutrient-deprived medium assessed as decrease in total Akt level at 20 uM measured after 6 hrs by Western blot analysis relative to control; assay type: cell-based; method in brief: as §3
[23] = test system: PANC-1; assay: Inhibition of autophagy in human PANC-1 cells cultured in nutrient-deprived medium assessed as inhibition of Atg5 expression after 6 hrs by Western blot analysis; assay type: functional, cell-based; settings: dose 2.5-40 µM

COc1cc(OC)c(-c2ccc(O)c3c(OC)cc(C)cc23)c2c1C(C)=N[C@H](C)C2
Activity [1]: 11% | Activity [2]: Active | inhibition [3]: Active | inhibition [4]: 92% | inhibition [5]: Dose-dependent effect | Activity [6]: inactive | inhibition [7]: 100% | inhibition [8]: 65% | inhibition [9]: Dose-dependent effect | Activity [10]: Active | inhibition at 5 µM [11]: 100% | inhibition at 2.5 µM [12]: ≤ 90% | inhibition [13]: Active | inhibition at 10 µM [14]: 100% | Activity [15]: Active | inhibition [16]: Active | inhibition [17]: Active | inhibition [18]: Active | Activity [19]: 100% | Activity [20]: 58% | Activity [21]: Active | inhibition [22]: 48% | inhibition [23]: Dose-dependent effect
